Results published in ChEMBL document CHEMBL1151705, “Novel azalides derived from 16-membered macrolides. Part II: Isolation of the linear 9-formylcarboxylic acid and its sequential macrocyclization with an amino alcohol or an azidoamine” (2008).
≈ marks a conversion by molar mass, not a printed value.

Legend:
Streptococcus pneumoniae [1] = assay: Antimicrobial activity against Streptococcus pneumoniae 8 expressing inducible ermB after 20 hrs by agar dilution method; assay type: functional
Procedure, shortened: (§1)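 Streptococci, H. influenzae and M. catarrhalis were precultured on blood agar plates. Suspensions of about 10⁶ CFU/ml were inoculated onto sensitivity disk agar supplemented with 5% horse blood and incubated at 37 °C for 20 h. MIC was read as the lowest drug concentration with no visible growth.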

Streptococcus pneumoniae [2] = assay: Antimicrobial activity against Streptococcus pneumoniae 9 expressing mefA after 20 hrs by agar dilution method; assay type: functional; procedure, shortened: as §1
Streptococcus pneumoniae [3] = assay: Antimicrobial activity against Streptococcus pneumoniae 10 expressing mefA after 20 hrs by agar dilution method; assay type: functional; procedure, shortened: as §1
Streptococcus pyogenes [4] = assay: Antimicrobial activity against drug-susceptible Streptococcus pyogenes 1 after 20 hrs by agar dilution method; assay type: functional; procedure, shortened: as §1
Streptococcus pyogenes [5] = assay: Antimicrobial activity against Streptococcus pyogenes 3 expressing mefA after 20 hrs by agar dilution method; assay type: functional; procedure, shortened: as §1
Moraxella catarrhalis [6] = assay: Antimicrobial activity against drug-susceptible Moraxella catarrhalis 1 after 20 hrs by agar dilution method; assay type: functional; procedure, shortened: as §1
Moraxella catarrhalis [7] = assay: Antimicrobial activity against drug-susceptible Moraxella catarrhalis 2 after 20 hrs by agar dilution method; assay type: functional; procedure, shortened: as §1
Haemophilus influenzae [8] = assay: Antimicrobial activity against drug-susceptible Haemophilus influenzae 1 after 20 hrs by agar dilution method; assay type: functional; procedure, shortened: as §1
Haemophilus influenzae [9] = assay: Antimicrobial activity against drug-susceptible Haemophilus influenzae 2 after 20 hrs by agar dilution method; assay type: functional; procedure, shortened: as §1
Haemophilus influenzae [10] = assay: Antimicrobial activity against drug-susceptible Haemophilus influenzae 3 after 20 hrs by agar dilution method; assay type: functional; procedure, shortened: as §1
Haemophilus influenzae [11] = assay: Antimicrobial activity against drug-susceptible Haemophilus influenzae 4 after 20 hrs by agar dilution method; assay type: functional; procedure, shortened: as §1
Staphylococcus aureus [12] = assay: Antimicrobial activity against drug-susceptible Staphylococcus aureus 209P JC-1 after 20 hrs by agar dilution method; assay type: functional
Procedure, shortened: (§2)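 Agar dilution MIC. S. aureus seed culture was grown in sensitivity test broth. Cell suspension (about 10⁶ CFU/ml) was inoculated onto sensitivity disk agar with 5% horse blood and incubated at 37 °C for 20 h. MIC was the lowest drug concentration that prevented visible growth.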

Staphylococcus aureus [13] = assay: Antimicrobial activity against drug-susceptible Staphylococcus aureus 2 after 20 hrs by agar dilution method; assay type: functional; procedure, shortened: as §2
Staphylococcus aureus [14] = assay: Antimicrobial activity against drug-susceptible Staphylococcus aureus 3 after 20 hrs by agar dilution method; assay type: functional; procedure, shortened: as §2
Staphylococcus aureus [15] = assay: Antimicrobial activity against Staphylococcus aureus 5 expressing inducible ermB after 20 hrs by agar dilution method; assay type: functional; procedure, shortened: as §2
Streptococcus pneumoniae [16] = assay: Antimicrobial activity against drug-susceptible Streptococcus pneumoniae DP1 Type1 after 20 hrs by agar dilution method; assay type: functional; procedure, shortened: as §1
Streptococcus pneumoniae [17] = assay: Antimicrobial activity against drug-susceptible Streptococcus pneumoniae 2 after 20 hrs by agar dilution method; assay type: functional; procedure, shortened: as §1
Streptococcus pneumoniae [18] = assay: Antimicrobial activity against Streptococcus pneumoniae 7 expressing inducible ermB after 20 hrs by agar dilution method; assay type: functional; procedure, shortened: as §1
Staphylococcus aureus [19] = assay: Antimicrobial activity against Staphylococcus aureus 6 expressing inducible ermC after 20 hrs by agar dilution method
Streptococcus pneumoniae [20] = assay: Antimicrobial activity against drug-susceptible Streptococcus pneumoniae 3 after 20 hrs by agar dilution method; assay type: functional; procedure, shortened: as §1
[21] = Haemophilus influenzae, 20 h, read-out: MIC

Row | MIC (Streptococcus pneumoniae [1]) | MIC (Streptococcus pneumoniae [2]) | MIC (Streptococcus pneumoniae [3]) | MIC (Streptococcus pyogenes [4]) | MIC (Streptococcus pyogenes [5]) | MIC (Moraxella catarrhalis [6]) | MIC (Moraxella catarrhalis [7]) | MIC (Haemophilus influenzae [8]) | MIC (Haemophilus influenzae [9]; [21]) | MIC (Haemophilus influenzae [10]) | MIC (Haemophilus influenzae [11]) | MIC (Staphylococcus aureus [12]) | MIC (Staphylococcus aureus [13]) | MIC (Staphylococcus aureus [14]) | MIC (Staphylococcus aureus [15]) | MIC (Streptococcus pneumoniae [16]) | MIC (Streptococcus pneumoniae [17]) | MIC (Streptococcus pneumoniae [18]) | MIC (Staphylococcus aureus [19]) | MIC (Streptococcus pneumoniae [20]) | SMILES | other results
1 | 128 µg/mL (≈ 130 µM) | 0.06 µg/mL (≈ 0.0608 µM) | 0.06 µg/mL (≈ 0.0608 µM) | 0.13 µg/mL (≈ 0.132 µM) | 0.25 µg/mL (≈ 0.253 µM) | 2 µg/mL (≈ 2.03 µM) | 2 µg/mL (≈ 2.03 µM) | 32 µg/mL (≈ 32.4 µM) | 4 µg/mL (≈ 4.06 µM) | 16 µg/mL (≈ 16.2 µM) | 16 µg/mL (≈ 16.2 µM) | 0.25 µg/mL (≈ 0.253 µM) | 1 µg/mL (≈ 1.01 µM) | 0.25 µg/mL (≈ 0.253 µM) | 0.25 µg/mL (≈ 0.253 µM) | 0.03 µg/mL (≈ 0.0304 µM) | 0.06 µg/mL (≈ 0.0608 µM) | 128 µg/mL (≈ 130 µM) | 0.5 µg/mL (≈ 0.507 µM) |  | CCOC(=O)[C@H]1[C@H](C)O[C@@H](O[C@H]2[C@H](N(C)C)[C@@H](O)[C@H](O[C@H]3[C@@H](CC=O)C[C@@H](C)[C@@H](O)CN(C)CC(/C=C/Cc4ccnc5ccccc45)CCOC(=O)C[C@@H](OC(=O)CC)[C@@H]3OC)O[C@@H]2C)C[C@@]1(C)O (stereo in doubt; form 2) | 
2 | >128 µg/mL | 1 µg/mL (≈ 1.01 µM) | 1 µg/mL (≈ 1.01 µM) | 1 µg/mL (≈ 1.01 µM) | 4 µg/mL (≈ 4.06 µM) | 16 µg/mL (≈ 16.2 µM) | 16 µg/mL (≈ 16.2 µM) | >128 µg/mL | 32 µg/mL (≈ 32.4 µM) | 128 µg/mL (≈ 130 µM) | 128 µg/mL (≈ 130 µM) | 2 µg/mL (≈ 2.03 µM) | 4 µg/mL (≈ 4.06 µM) | 2 µg/mL (≈ 2.03 µM) | 2 µg/mL (≈ 2.03 µM) | 0.5 µg/mL (≈ 0.507 µM) | 1 µg/mL (≈ 1.01 µM) | >128 µg/mL | 4 µg/mL (≈ 4.06 µM) | 0.5 µg/mL (≈ 0.507 µM) | CCOC(=O)[C@H]1[C@H](C)O[C@@H](O[C@H]2[C@H](N(C)C)[C@@H](O)[C@H](O[C@H]3[C@@H](CC=O)C[C@@H](C)[C@@H](O)CN(C)CC(/C=C\Cc4ccnc5ccccc45)CCOC(=O)C[C@@H](OC(=O)CC)[C@@H]3OC)O[C@@H]2C)C[C@@]1(C)O (stereo in doubt; form 2) | 
3 | 64 µg/mL (≈ 65.9 µM) | 0.25 µg/mL (≈ 0.257 µM) | 0.25 µg/mL (≈ 0.257 µM) | 0.5 µg/mL (≈ 0.515 µM) | 2 µg/mL (≈ 2.06 µM) | 4 µg/mL (≈ 4.12 µM) | 4 µg/mL (≈ 4.12 µM) | 32 µg/mL (≈ 32.9 µM) |  | 8 µg/mL (≈ 8.24 µM) | 16 µg/mL (≈ 16.5 µM) | 2 µg/mL (≈ 2.06 µM) | 4 µg/mL (≈ 4.12 µM) | 1 µg/mL (≈ 1.03 µM) | 2 µg/mL (≈ 2.06 µM) | 0.13 µg/mL (≈ 0.134 µM) | 0.25 µg/mL (≈ 0.257 µM) | 64 µg/mL (≈ 65.9 µM) | 2 µg/mL (≈ 2.06 µM) | 0.25 µg/mL (≈ 0.257 µM) | CCOC(=O)[C@H]1[C@H](C)O[C@@H](O[C@H]2[C@H](N(C)C)[C@@H](O)[C@H](O[C@H]3[C@@H](CC=O)C[C@@H](C)[C@@H](O)CN(C)CCC(/C=C/Cc4ccnc5ccccc45)NC(=O)C[C@@H](OC(=O)CC)[C@@H]3OC)O[C@@H]2C)C[C@@]1(C)O (stereo in doubt) | MIC (Haemophilus influenzae [9]): 1 µg/mL (≈ 1.03 µM)
4 | 64 µg/mL (≈ 65.8 µM) | 0.25 µg/mL (≈ 0.257 µM) | 0.25 µg/mL (≈ 0.257 µM) | 0.5 µg/mL (≈ 0.514 µM) | 2 µg/mL (≈ 2.06 µM) | 8 µg/mL (≈ 8.22 µM) | 8 µg/mL (≈ 8.22 µM) | 64 µg/mL (≈ 65.8 µM) |  | 16 µg/mL (≈ 16.4 µM) | 8 µg/mL (≈ 8.22 µM) | 4 µg/mL (≈ 4.11 µM) | 8 µg/mL (≈ 8.22 µM) | 2 µg/mL (≈ 2.06 µM) | 4 µg/mL (≈ 4.11 µM) | 0.13 µg/mL (≈ 0.134 µM) | 0.25 µg/mL (≈ 0.257 µM) | 64 µg/mL (≈ 65.8 µM) | 4 µg/mL (≈ 4.11 µM) | 0.25 µg/mL (≈ 0.257 µM) | CCOC(=O)[C@H]1[C@H](C)O[C@@H](O[C@H]2[C@H](N(C)C)[C@@H](O)[C@H](O[C@H]3[C@@H](CC=O)C[C@@H](C)[C@@H](O)CN(C)CCC(CCCc4ccnc5ccccc45)NC(=O)C[C@@H](OC(=O)CC)[C@@H]3OC)O[C@@H]2C)C[C@@]1(C)O (stereo in doubt; form 2) | MIC (Haemophilus influenzae [9]): 2 µg/mL (≈ 2.06 µM)
